Tests used:
[1] = Plasma concentration in Sprague-Dawley rat at 10 mg/kg, po after 4 hrs by LC-MS/MS analysis; assay type: ADME, organism-based
Method in brief: (§1)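 Male Sprague Dawley rats (10 weeks on arrival, acclimated; 12 weeks at dosing, n=3) given a single oral gavage bolus of 10 mg/kg in 90% corn oil/10% DMSO. Sacrificed 4 h post-dose; brain and plasma collected; parent compound quantified by LC–MS/MS; mean and SD reported.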

[2] = Permeability of compound across apical to basal compartment in PBS at pH 7.4 at 10 uM after 4 hrs by PAMPA; assay type: ADME; details: pH 7.4, 4 h
Method in brief: (§2)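 PAMPA kit per manufacturer; compound at 10 µM final added to the apical compartment in PBS at pH 5.5 or 7.4; incubated 4 h at room temperature; both compartments sampled and measured by LC–MS; percent apical-to-basal transport, mean of 3.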

[3] = Permeability of compound across apical to basal compartment in PBS at pH 5.5 at 10 uM after 4 hrs by PAMPA; assay type: ADME; details: pH 5.5, 4 h; method in brief: as §2
[4] = Drug uptake in Sprague-Dawley rat brain at 10 mg/kg, po after 4 hrs by LC-MS/MS analysis; assay type: ADME, organism-based; details: read-out: Drug uptake; method in brief: as §1
Cannabinoid receptor 2 = Cannabinoid receptor 2 (Homo sapiens, UniProt P34972); assay: Displacement of [3H]CP55940 from human CB2 receptor expressed in CHO cell membranes
[5] = Ratio of drug level in Sprague-Dawley rat brain to plasma at 10 mg/kg, po after 4 hrs by LC-MS/MS analysis; assay type: ADME, organism-based; method in brief: as §1
Homo sapiens = organism: Homo sapiens; assay: Selectivity ratio of Ki for human CB2 receptor to Ki for human CB1 receptor
Method in brief: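 Ki values from displacement of [³H]CP55940 in membranes of CHO cells overexpressing human CB1 or human CB2; ratio taken as Ki(CB2)/Ki(CB1). Binding was run only on compounds with apparent Ke <50 nM in the CB1 calcium assay.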

MDCK = assay: Permeability across apical to basolateral side of MDCK cell BBB penetration model expressing human mdr1 at 10 uM incubated for 1 hr by mass spectrometric analysis; assay type: ADME, cell-based, Canis lupus familiaris; details: dog
Method in brief: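 MDCK cells transfected with human MDR1 grown 4 days to confluence on Transwell-type filters in DMEM/F12 with 10% FBS and antibiotics. Compound added apically at 10 µM in HBSS with 25 mM glucose, HEPES pH 7.4; 1 h at 37 °C; apical and basal samples quantified by LC–MS/MS (MRM); percent apical-to-basal transport.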

Cannabinoid receptor 1 [6] = molecular target: T1, Cannabinoid receptor 1 (Homo sapiens, UniProt P21554); assay: Displacement of [3H]CP55940 from human CB1 receptor expressed in CHO cell membranes; assay type: cell-based
Liver = assay: Stability of compound in human liver S9 fractions assessed as compound remaining at 10 uM incubated for 60 mins by mass spectrometric analysis; assay type: ADME, subcellular, Liver S9 fraction; details: s9, 1 h
Method in brief: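 Mixed-gender pooled human hepatic S9 at 1 mg/mL; compound at 10 µM final in 50 mM potassium phosphate pH 7.4, 3 mM MgCl2 with NADPH regenerating system (1 mM NADP, 5 mM glucose-6-phosphate, 1 unit/mL G6PDH); triplicates, 60 min; quenched with 3 volumes acetonitrile; LC–MS quantified against matrix standard curves; percent parent remaining.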

Cannabinoid receptor 1 [7] = molecular target: T1, Cannabinoid receptor 1; assay: Inverse agonist activity at human CB1 receptor expressed in CHO cells assessed as increase in intracellular calcium mobilization after 90 secs by Calcein-4 AM-staining based FLIPR assay; assay type: functional, cell-based
[8] = Ratio of drug level in Sprague-Dawley rat brain to plasma at 10 mg/kg, ip; assay type: ADME, organism-based; details: read-out: BPR
Cannabinoid receptor 1 [9] = molecular target: T1, Cannabinoid receptor 1; details: CHO-K1

T1 sequence (P21554 whole entry): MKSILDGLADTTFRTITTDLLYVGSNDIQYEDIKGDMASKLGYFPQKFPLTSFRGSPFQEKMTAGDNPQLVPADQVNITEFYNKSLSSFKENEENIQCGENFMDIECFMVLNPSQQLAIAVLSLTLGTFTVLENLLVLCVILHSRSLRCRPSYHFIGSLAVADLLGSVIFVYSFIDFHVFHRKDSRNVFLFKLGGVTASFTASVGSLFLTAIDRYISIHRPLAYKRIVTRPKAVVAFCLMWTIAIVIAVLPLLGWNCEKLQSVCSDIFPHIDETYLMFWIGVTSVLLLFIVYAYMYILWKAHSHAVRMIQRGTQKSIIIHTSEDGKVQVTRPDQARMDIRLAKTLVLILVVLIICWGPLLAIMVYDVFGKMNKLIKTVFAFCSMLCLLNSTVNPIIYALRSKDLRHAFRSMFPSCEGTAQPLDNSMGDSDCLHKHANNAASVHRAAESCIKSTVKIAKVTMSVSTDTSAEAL
Cannabinoid receptor 2, sequence (P34972 whole entry): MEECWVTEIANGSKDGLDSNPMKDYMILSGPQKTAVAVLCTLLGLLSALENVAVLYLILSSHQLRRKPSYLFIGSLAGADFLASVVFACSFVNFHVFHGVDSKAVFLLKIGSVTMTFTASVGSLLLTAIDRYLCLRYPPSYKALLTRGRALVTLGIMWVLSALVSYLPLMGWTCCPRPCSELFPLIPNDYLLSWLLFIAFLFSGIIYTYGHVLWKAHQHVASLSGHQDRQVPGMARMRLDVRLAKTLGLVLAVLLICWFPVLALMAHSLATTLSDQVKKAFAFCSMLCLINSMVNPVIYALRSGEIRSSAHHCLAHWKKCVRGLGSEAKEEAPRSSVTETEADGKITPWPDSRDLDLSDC

| Kp [8] | SMILES | concentration at 4 h [1] [ng/mL] | permeability [2] [%] | permeability [3] [%] | concentration at 4 h [4] [ng/g] | Ki (Cannabinoid receptor 2) [nM] | BPR [5] [%] | Ratio Ki (Homo sapiens) | permeability (MDCK) [%] | Ki (Cannabinoid receptor 1 [6]) [nM] | Stability (Liver) [%] | EC50 (Cannabinoid receptor 1 [7]) [nM] | Ke (Cannabinoid receptor 1 [9]) [nM] |
| --- | --- | --- | --- | --- | --- | --- | --- | --- | --- | --- | --- | --- | --- |
| – | CCCOC(=O)N1CCC(NC(=O)c2nn(-c3ccc(Cl)cc3Cl)c(-c3ccc(Cl)cc3)c2C)CC1 | 455 | 1.9 | 1.4 | 69 | 1540 | 15 | 175 | < 1 | 8.82 | 66 | 20 | – |
| – | CCCCC(=O)N1CCC(NC(=O)c2nn(-c3ccc(Cl)cc3Cl)c(-c3ccc(Cl)cc3)c2C)CC1 | – | 1.8 | 1.1 | – | 1780 | – | 123 | < 1 | 14.5 | 72 | – | – |
| – | Cc1c(C(=O)NC2CCN(S(=O)(=O)c3ccccc3)CC2)nn(-c2ccc(Cl)cc2Cl)c1-c1ccc(Cl)cc1 | – | 0.1 | 0.03 | – | > 20000 | – | – | < 1 | 43 | > 90 | – | – |
| – | Cc1c(C(=O)NC2CCN(C(=O)C3CCCC3)CC2)nn(-c2ccc(Cl)cc2Cl)c1-c1ccc(Cl)cc1 | – | 0.2 | 0.2 | – | 2500 | – | 271 | < 1 | 9.2 | 62 | – | – |
| – | Cc1c(C(=O)NC2CCN(C(=O)OC(C)C)CC2)nn(-c2ccc(Cl)cc2Cl)c1-c1ccc(Cl)cc1 | – | 0.1 | 0 | – | 1930 | – | 301 | < 1 | 6.4 | 82 | – | – |
| – | Cc1c(C(=O)NC2CCN(S(=O)(=O)CCC(F)(F)F)CC2)nn(-c2ccc(Cl)cc2Cl)c1-c1ccc(Cl)cc1 | – | 0.1 | 0.1 | – | 4720 | – | 492 | < 1 | 9.6 | > 90 | – | – |
| < 0.04 | Cc1c(C(=O)N2CCC(NC(=O)NC(C)(C)C)(c3ccccc3)CC2)nn(-c2ccc(Cl)cc2Cl)c1-c1ccc(Cl)cc1 | – | – | – | – | – | – | – | – | – | – | – | – |
| – | Cc1c(C(=O)NC2CCN(S(=O)(=O)CC(C)C)CC2)nn(-c2ccc(Cl)cc2Cl)c1-c1ccc(Cl)cc1 | – | 0.2 | 0.1 | – | 6210 | – | 143 | < 1 | 43.5 | > 90 | – | – |
| – | CCCCOC(=O)N1CCC(NC(=O)c2nn(-c3ccc(Cl)cc3Cl)c(-c3ccc(Cl)cc3)c2C)CC1 | – | – | – | – | – | – | – | – | – | – | – | 88 |
| – | Cc1c(C(=O)NC2CCN(C(=O)CC(C)C)CC2)nn(-c2ccc(Cl)cc2Cl)c1-c1ccc(Cl)cc1 | – | 3.6 | 3.3 | – | 1810 | – | 63 | 1 | 28.9 | 72 | – | – |
| – | Cn1c(=O)c2c(ncn2C)n(C)c1=O [CAFFEINE] | – | – | – | – | – | – | – | 80 | – | – | – | – |
| – | Cc1c(C(=O)NC2CCN(C(=O)c3ccccc3)CC2)nn(-c2ccc(Cl)cc2Cl)c1-c1ccc(Cl)cc1 | – | 0.2 | 0.3 | – | 1730 | – | 230 | < 1 | 7.5 | > 90 | – | – |
| < 0.04 | Cc1c(C(=O)NC2CCN(C(=O)OC(C)(C)C)CC2)nn(-c2ccc(Cl)cc2Cl)c1-c1ccc(Cl)cc1 | – | – | – | – | – | – | – | – | – | – | – | – |
| – | CCS(=O)(=O)N1CCC(NC(=O)c2nn(-c3ccc(Cl)cc3Cl)c(-c3ccc(Cl)cc3)c2C)CC1 | – | 0.05 | 0.1 | – | 4410 | – | 99 | < 1 | 44.4 | 68 | – | – |
| – | Cc1c(C(=O)NC2CCN(C(=O)C(F)(F)F)CC2)nn(-c2ccc(Cl)cc2Cl)c1-c1ccc(Cl)cc1 | – | 0.2 | 0.4 | – | 1040 | – | 548 | < 1 | 1.9 | 74 | – | – |
